Assay results published in ChEMBL document CHEMBL3232844, “Synthesis and structure activity relationships of schweinfurthin indoles” (2014).

Legend:
Assay type in all cases: functional
[1] = system: MOLT-4; assay: Cytotoxicity against human MOLT4 cells
Method in brief: (§1)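 Tested in a 60-cell-line human tumor panel screen; the read-out is growth inhibition, reported as GI50 for each cell line.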

[2] = system: TK-10; assay: Cytotoxicity against human TK10 cells
Method in brief: (§2)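 Cell line run as part of the 60-cell-line screening panel; growth inhibition was reported as a GI50 for each line.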

[3] = system: HOP-62; assay: Cytotoxicity against human HOP62 cells; method in brief: as §1
[4] = system: T47D; assay: Cytotoxicity against human T47D cells; method in brief: as §2
[5] = system: MDA-MB-435; assay: Cytotoxicity against human MDA-MB-435 cells; method in brief: as §1
[6] = system: 786-0; assay: Cytotoxicity against human 786-0 cells; method in brief: as §1
[7] = system: COLO 205; assay: Cytotoxicity against human COLO205 cells; method in brief: as §1
[8] = system: MCF7; assay: Cytotoxicity against human MCF7 cells; method in brief: as §1
[9] = system: MDA-MB-468; assay: Cytotoxicity against human MDA-MB-468 cells; method in brief: as §1
[10] = system: SK-MEL-2; assay: Cytotoxicity against human SK-MEL-2 cells; method in brief: as §1
[11] = system: SF-268; assay: Cytotoxicity against human SF268 cells; method in brief: as §1
[12] = system: BT-549; assay: Cytotoxicity against human BT549 cells; method in brief: as §1
[13] = system: HL-60(TB); assay: Cytotoxicity against human HL-60(TB) cells
Method in brief: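 Tested within the NCI 60-cell-line screen, with GI50 as the read-out. Values are the average of two independent experiments. The lowest concentration tested was 10 nM.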

[14] = system: LOX IMVI; assay: Cytotoxicity against human LOXIMVI cells; method in brief: as §1
[15] = system: NCI-H23; assay: Cytotoxicity against human NCI-H23 cells; method in brief: as §1
[16] = system: K562; assay: Cytotoxicity against human K562 cells; method in brief: as §1
[17] = system: NCI-H460; assay: Cytotoxicity against human NCI-H460 cells; method in brief: as §1
[18] = system: HCC 2998; assay: Cytotoxicity against human HCC2998 cells; method in brief: as §1
[19] = Cytotoxicity against human HCT15 cells; method in brief: as §1
[20] = Cytotoxicity against human UACC62 cells; method in brief: as §2
[21] = system: MDA-MB-231; assay: Cytotoxicity against human MDA-MB-231 cells; method in brief: as §1
[22] = Cytotoxicity against human UACC257 cells; method in brief: as §2
[23] = system: SF-295; assay: Cytotoxicity against human SF295 cells; method in brief: as §1
[24] = system: M14; assay: Cytotoxicity against human M14 cells; method in brief: as §1
[25] = system: PC-3; assay: Cytotoxicity against human PC3 cells; method in brief: as §1
[26] = system: SNB-75; assay: Cytotoxicity against human SNB75 cells; method in brief: as §2
[27] = system: SF-539; assay: Cytotoxicity against human SF539 cells; method in brief: as §1
[28] = system: RXF 393; assay: Cytotoxicity against human RXF393 cells; method in brief: as §1
[29] = system: IGROV-1; assay: Cytotoxicity against human IGROV1 cells; method in brief: as §1
[30] = Cytotoxicity against human OVCAR4 cells; method in brief: as §1
[31] = Cytotoxicity against human NCI-ADR-RES cells; method in brief: as §1
[32] = Cytotoxicity against human OVCAR3 cells; method in brief: as §1
[33] = system: CAKI-1; assay: Cytotoxicity against human Caki1 cells; method in brief: as §1
[34] = system: SR; assay: Cytotoxicity against human SR cells; method in brief: as §2
[35] = system: CCRF-CEM; assay: Cytotoxicity against human CCRF-CEM cells
[36] = system: DU-145; assay: Cytotoxicity against human DU145 cells; method in brief: as §1
[37] = system: SK-OV-3; assay: Cytotoxicity against human SKOV3 cells; method in brief: as §1
[38] = Cytotoxicity against human OVCAR8 cells; method in brief: as §1
[39] = system: SK-MEL-5; assay: Cytotoxicity against human SK-MEL-5 cells; method in brief: as §1
[40] = system: KM12; assay: Cytotoxicity against human KM12 cells; method in brief: as §1
[41] = system: NCI-H226; assay: Cytotoxicity against human NCI-H226 cells; method in brief: as §1
[42] = system: HT-29; assay: Cytotoxicity against human HT-29 cells; method in brief: as §1
[43] = system: HCT-116; assay: Cytotoxicity against human HCT116 cells; method in brief: as §1
[44] = read-out: pLC50 (the source's name) (converted)

`COc1cc(/C=C/c2cc(O)c3cc[nH]c3c2)cc2c1O[C@]1(C)CC[C@@H](O)C(C)(C)[C@H]1C2` gave a GI50 [1] of 0.309 µM, a CC50 [1, 44] of 75.9 µM and a TGI ([1]; read-out: pTGI (converted)) of 1.78 µM. For the same compound, the GI50 [2] was 5.62 µM, the LC50 [2] was greater than 100 µM and the TGI ([2]; read-out: pTGI (converted)) was 49 µM. For the same compound, the GI50 [3] was 1.91 µM, the CC50 [3, 44] was greater than 100 µM and the TGI ([3]; read-out: pTGI (converted)) was 8.13 µM. It also gave a GI50 [4] of 5.01 µM, a CC50 [4, 44] of 83.2 µM and a TGI ([4]; read-out: pTGI (converted)) of 22.4 µM. It also gave a GI50 [5] of 0.933 µM, a CC50 [5, 44] of 85.1 µM and a TGI ([5]; read-out: pTGI (converted)) of 11.2 µM. It also gave a GI50 [6] of 0.372 µM, an LC50 (concentration killing 50% of cells) [6] of 6.31 µM and a TGI ([6]; read-out: pTGI (converted)) of 1.82 µM. The GI50 [7] was 1.26 µM, the CC50 [7, 44] was 11.5 µM and the TGI ([7]; read-out: pTGI (converted)) was 3.39 µM. The GI50 [8] was 1.29 µM, the LC50 [8] was 51.3 µM and the TGI ([8]; read-out: pTGI (converted)) was 20.4 µM. It also gave a GI50 [9] of 2.45 µM, an LC50 [9] greater than 100 µM and a TGI ([9]; read-out: pTGI (converted)) of 7.59 µM. The GI50 [10] was 1.12 µM, the CC50 [10, 44] was 31.6 µM and the TGI ([10]; read-out: pTGI (converted)) was 7.24 µM. It also gave a GI50 [11] of 0.794 µM, a CC50 [11, 44] greater than 100 µM and a TGI ([11]; read-out: pTGI (converted)) of 34.7 µM. The GI50 [12] was 0.178 µM, the CC50 [12, 44] was 95.5 µM and the TGI ([12]; read-out: pTGI (converted)) was 4.57 µM. It also gave a GI50 [13] of 0.513 µM, a CC50 [13, 44] greater than 100 µM and a TGI ([13]; read-out: pTGI (converted)) of 8.71 µM. It also gave a GI50 [14] of 0.363 µM, a CC50 [14, 44] of 4.57 µM and a TGI ([14]; read-out: pTGI (converted)) of 1.32 µM. It also gave a GI50 [15] of 1.7 µM, a CC50 [15, 44] of 61.7 µM and a TGI ([15]; read-out: pTGI (converted)) of 8.13 µM. The GI50 [16] was 0.708 µM, the CC50 [16, 44] was greater than 100 µM and the TGI ([16]; read-out: pTGI (converted)) was 20.4 µM. The GI50 [17] was 0.871 µM, the CC50 [17, 44] was 5.37 µM and the TGI ([17]; read-out: pTGI (converted)) was 2.29 µM. It also gave a GI50 [18] of 2.88 µM, a CC50 [18, 44] of 55 µM and a TGI ([18]; read-out: pTGI (converted)) of 14.5 µM. It also gave a GI50 ([19]; HCT-15) of 0.324 µM, a CC50 ([19]; HCT-15, read-out: pLC50 (the source's name) (converted)) greater than 100 µM and a TGI ([19]; HCT-15, read-out: pTGI (converted)) of 33.9 µM. For the same compound, the GI50 ([20]; UACC-62) was 2.19 µM, the CC50 ([20]; UACC-62, read-out: pLC50 (the source's name) (converted)) was 43.7 µM and the TGI ([20]; UACC-62, read-out: pTGI (converted)) was 7.24 µM. It also gave a GI50 [21] of 1.82 µM, an LC50 [21] greater than 100 µM and a TGI ([21]; read-out: pTGI (converted)) of 20.9 µM. The GI50 ([22]; UACC-257) was 2.34 µM, the CC50 ([22]; UACC-257, read-out: pLC50 (the source's name) (converted)) was 28.8 µM and the TGI ([22]; UACC-257, read-out: pTGI (converted)) was 8.32 µM. For the same compound, the GI50 ([23]; read-out: GI50) was 0.23 µM, the GI50 ([23]; read-out: pGI50 (converted)) was 0.234 µM and the CC50 [23, 44] was 6.03 µM. For the same compound, the TGI ([23]; read-out: pTGI (converted)) was 1 µM, the GI50 [24] was 0.676 µM and the CC50 [24, 44] was 6.17 µM. For the same compound, the TGI ([24]; read-out: pTGI (converted)) was 2.19 µM, the GI50 [25] was 0.631 µM and the LC50 [25] was greater than 100 µM. It also gave a TGI ([25]; read-out: pTGI (converted)) of 38 µM, a GI50 [26] of 0.269 µM and a CC50 [26, 44] greater than 100 µM. The TGI ([26]; read-out: pTGI (converted)) was 4.57 µM, the GI50 [27] was 0.257 µM and the TGI ([27]; read-out: pTGI (converted)) was 1.23 µM. It also gave a GI50 [28] of 0.115 µM, an LC50 [28] of 0.871 µM and a TGI ([28]; read-out: pTGI (converted)) of 0.316 µM. For the same compound, the GI50 [29] was 2.29 µM, the CC50 [29, 44] was 60.3 µM and the TGI ([29]; read-out: pTGI (converted)) was 10.2 µM. It also gave a GI50 ([30]; OVCAR-4) of 3.31 µM, a CC50 ([30]; OVCAR-4, read-out: pLC50 (the source's name) (converted)) greater than 100 µM and a TGI ([30]; OVCAR-4, read-out: pTGI (converted)) of 34.7 µM. It also gave a GI50 [31] of 2.57 µM, a CC50 [31, 44] greater than 100 µM and a TGI ([31]; read-out: pTGI (converted)) of 33.9 µM. The GI50 ([32]; OVCAR-3) was 1.82 µM, the CC50 ([32]; OVCAR-3, read-out: pLC50 (the source's name) (converted)) was greater than 100 µM and the TGI ([32]; OVCAR-3, read-out: pTGI (converted)) was 10.5 µM. It also gave a GI50 [33] of 0.741 µM, an LC50 [33] of 20.9 µM and a TGI ([33]; read-out: pTGI (converted)) of 2.29 µM. The GI50 [34] was 0.302 µM, the CC50 [34, 44] was greater than 100 µM and the TGI ([34]; read-out: pTGI (converted)) was 9.55 µM. For the same compound, the GI50 [35] was 0.525 µM, the CC50 [35, 44] was greater than 100 µM and the TGI ([35]; read-out: pTGI (converted)) was 36.3 µM. The GI50 [36] was 1.15 µM, the LC50 (50% lethal concentration) [36] was 25.1 µM and the TGI ([36]; read-out: pTGI (converted)) was 6.76 µM. It also gave a GI50 [37] of 1.51 µM, an LC50 [37] greater than 100 µM and a TGI ([37]; read-out: pTGI (converted)) of 10 µM. It also gave a GI50 ([38]; OVCAR-8) of 1.2 µM, a CC50 ([38]; OVCAR-8, read-out: pLC50 (the source's name) (converted)) greater than 100 µM and a TGI ([38]; OVCAR-8, read-out: pTGI (converted)) of 30.9 µM. It also gave a GI50 [39] of 0.195 µM, a CC50 [39, 44] of 1.12 µM and a TGI ([39]; read-out: pTGI (converted)) of 0.457 µM. The GI50 [40] was 0.457 µM, the CC50 [40, 44] was 9.55 µM and the TGI ([40]; read-out: pTGI (converted)) was 1.86 µM. The GI50 [41] was 12 µM, the CC50 [41, 44] was 70.8 µM and the TGI ([41]; read-out: pTGI (converted)) was 28.8 µM. For the same compound, the GI50 [42] was 0.708 µM, the CC50 [42, 44] was 93.3 µM and the TGI ([42]; read-out: pTGI (converted)) was 4.07 µM. It also gave a GI50 [43] of 0.912 µM, a CC50 [43, 44] of 6.03 µM and a TGI ([43]; read-out: pTGI (converted)) of 2.45 µM.
